Active and inactive are the calls of the source. No cut-off for these calls is given here.
Columns and labels:
[1] = Cytotoxicity against human Molt4/C8 cells assessed as growth inhibition after 72 hrs by coulter counter method; assay type: functional, cell-based; details: Molt4/C8, 72 h
CCRF-CEM = assay: Cytotoxicity against human CEM cells assessed as growth inhibition after 72 hrs by coulter counter method; assay type: functional, cell-based
L1210 = assay: Cytotoxicity against mouse L1210 cells assessed as growth inhibition after 48 hrs by coulter counter method; assay type: functional, cell-based; details: L1210, 48 h
HL-60 = assay: Cytotoxicity against human HL60 cells after 48 hrs by MTT assay; assay type: functional; details: HL-60, 48 h
HSC-2 [2] = assay: Cytotoxicity against human HSC2 cells after 48 hrs by MTT assay; assay type: functional; details: HSC-2, 48 h
HSC-3 [3] = assay: Cytotoxicity against human HSC3 cells after 48 hrs by MTT assay; assay type: functional; details: HSC-3, 48 h
HSC-4 = assay: Cytotoxicity against human HSC4 cells after 48 hrs by MTT assay; assay type: functional; details: HSC-4, 48 h
[4] = Cytotoxicity against HGF after 48 hrs by MTT assay; assay type: cell-based; details: human, HGF cells
How it was run: (§1)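 Nonmalignant human cells were exposed to compounds for 48 h at 37 °C. CC50 was taken as the concentration cytotoxic to 50% of cells.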

[5] = Cytotoxicity against human HPC after 48 hrs by MTT assay; assay type: cell-based; details: HPC cells; how it was run: as §1
[6] = Cytotoxicity against HPLF after 48 hrs by MTT assay; assay type: cell-based; details: human, HPLF cells; how it was run: as §1
[7] = Selectivity index, ratio of CC50 for HGF to CC50 for human HL60 cells; details: pooled result: one value given for 3 cell lines, strains, targets or settings
[8] = Selectivity index, ratio of CC50 for HGF to CC50 for human HSC2 cells; details: pooled result: one value given for 3 cell lines, strains, targets or settings
[9] = Selectivity index, ratio of CC50 for HGF to CC50 for human HSC3 cells; details: pooled result: one value given for 3 cell lines, strains, targets or settings
[10] = Selectivity index, ratio of CC50 for HGF to CC50 for human HSC4 cells
[11] = Selectivity index, ratio of CC50 for human HPC to CC50 for human HSC4 cells
[12] = Selectivity index, ratio of CC50 for HPLF to CC50 for human HSC4 cells
Mus musculus [13] = assay: Toxicity in mouse assessed as mortality at 30 to 300 mg/kg, ip after 0.5 to 4 hrs; assay type: organism-based; details: in vivo
How it was run: (§2)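 Mice were given compound intraperitoneally at 30, 100 and 300 mg/kg. Animals were checked for survival and neurological deficit at 0.5 and 4 h after dosing.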

HSC-2 [14] = assay: Induction of apoptosis in human HSC2 cells assessed as PARP1 cleavage at 7 uM after 24 hrs by chemiluminescence method; assay type: functional, cell-based
HSC-3 [15] = assay: Induction of apoptosis in human HSC3 cells assessed as PARP1 cleavage at 7 uM after 24 hrs by chemiluminescence method; assay type: functional, cell-based
HSC-2 [16] = assay: Cell cycle arrest in human HSC2 cells assessed as accumulation at G0/G1 phase at 7 uM after 24 hrs by propidium iodide staining-based method (reference value: 73%); assay type: functional
HSC-2 [17] = assay: Cell cycle arrest in human HSC2 cells assessed as accumulation at S phase at 7 uM after 24 hrs by propidium iodide staining-based method (reference value: 13%); assay type: functional
HSC-2 [18] = assay: Cell cycle arrest in human HSC2 cells assessed as accumulation at G2/M phase at 7 uM after 24 hrs by propidium iodide staining-based method (reference value: 11%); assay type: functional
Mus musculus [19] = assay: Neurotoxicity in mouse at 300 mg/kg, ip after 0.5 hrs; assay type: toxicity, organism-based; details: in vivo
How it was run: (§3)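 Mice received intraperitoneal doses of 30, 100 and 300 mg/kg. Animals were scored for survival and neurological deficit at 0.5 and 4 h after dosing.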

Mus musculus [20] = assay: Neurotoxicity in mouse at 300 mg/kg, ip after 4 hrs; assay type: toxicity, organism-based; details: in vivo; how it was run: as §3
Rattus norvegicus [21] = assay: Toxicity in rat assessed as overt toxicity at 50 mg/kg, po after 0.25 to 4 hrs; assay type: organism-based; details: in vivo
How it was run: (§4)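 Rats received a single oral dose and were examined for overt toxicity at 0.25, 0.5, 1, 2 and 4 h.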

[22] = Chemical stability in deuterium oxide/deuterated dimethylsulfoxide after 48 hrs by 1H NMR method; assay type: physicochemical
How it was run: (§5)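 Compound solutions were incubated for 48 h at 37 °C, the same time and temperature as the in vitro assays, and checked for hydrolysis to the corresponding phenol.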

[23] = Chemical stability in pH 7.4 buffer/dimethylsulfoxide after 48 hrs by 1H NMR method; assay type: physicochemical; details: pH 7.4, 48 h; how it was run: as §5
Serum = assay: Drug metabolism in rat serum/dimethylsulfoxide assessed as 6-benzylidene-2-(4-hydroxybenzylidene)cyclohexanone formation after 48 hrs by 1H NMR method; assay type: ADME, cell-free; how it was run: as §5
[24] = Toxicity in ip dosed mouse; assay type: organism-based; details: in vivo; how it was run: as §2
Rattus norvegicus [25] = assay: Toxicity in rat assessed as overt toxicity at 30 mg/kg, po after 0.25 to 4 hrs; assay type: organism-based; details: in vivo; how it was run: as §4

Row | Compound | IC50 [1] [µM] | IC50 (CCRF-CEM) [µM] | IC50 (L1210) [µM] | CC50 (HL-60) [µM] | CC50 (HSC-2 [2]) [µM] | CC50 (HSC-3 [3]) [µM] | CC50 (HSC-4) [µM] | CC50 at 48 h [4] [µM] | CC50 at 48 h [5] [µM] | CC50 at 48 h [6] [µM] | Selectivity Index [7] | Selectivity Index [8] | Selectivity Index [9] | Selectivity Index [10] | Selectivity Index [11] | Selectivity Index [12] | Activity (Mus musculus [13]) | other results
1 | O=C1/C(=C/c2ccc(OC(=O)c3cccnc3)cc2)CCC/C1=C\c1ccc([N+](=O)[O-])cc1 | 38.1 | 48.1 | 61.1 | > 200 | 112 | > 200 | > 200 | > 200 | > 200 | > 200 | 1 | >1.79 | 1 | 1 | 1 | 1 | Non-Toxic | –
2 | COc1ccc(/C=C2\CCC/C(=C\c3ccc(O)cc3)C2=O)cc1 | 4.18 | 5.68 | 6.85 | – | – | – | – | – | – | – | – | – | – | – | – | – | – | –
3 | O=C1/C(=C/c2ccc(O)cc2)CCC/C1=C\c1ccc(O)cc1 | 5.52 | 6.84 | 13.5 | – | – | – | – | – | – | – | – | – | – | – | – | – | – | –
4 | O=C1/C(=C/c2ccc(OC(=O)c3cccnc3)cc2)CCC/C1=C\c1ccc(OC(=O)c2cccnc2)cc1 | 22.6 | 169 | 213 | – | – | – | – | – | – | – | – | – | – | – | – | – | Non-Toxic | –
5 | O=C1/C(=C/c2ccccc2)CCC/C1=C\c1ccc(OC(=O)c2ccccc2)cc1 | 10.4 | 40.4 | 46.7 | – | – | – | – | – | – | – | – | – | – | – | – | – | Non-Toxic | –
6 | O=C1/C(=C/c2ccccc2)CCC/C1=C\c1ccc(O)cc1 | 5.17 | 5.82 | 7.32 | – | – | – | – | – | – | – | – | – | – | – | – | – | – | –
7 | O=C1/C(=C/c2ccc(Cl)cc2)CCC/C1=C\c1ccc(OC(=O)c2cccnc2)cc1 | 7.89 | 17.4 | 29.6 | 10.5 | 30.5 | 33.7 | 37.3 | 190 | 179 | 154 | 16.6 | 5.71 | 5.16 | 4.67 | 4.67 | 4.67 | Non-Toxic | –
8 | COc1ccc(/C=C2\CCC/C(=C\c3ccc(OC(=O)c4cccnc4)cc3)C2=O)cc1 | 1.19 | 9.85 | 7.63 | 2.3 | 30.3 | 16 | 22.7 | > 200 | > 200 | > 200 | >87 | >6.6 | >12.5 | >8.81 | >8.81 | >8.81 | Non-Toxic | –
9 | O=C1/C(=C/c2ccccc2)CCC/C1=C\c1ccc(OC(=O)c2cccnc2)cc1 | 1.62 | 7.3 | 8.71 | 1.5 | 12.5 | 17.7 | 15.9 | 116 | 142 | 60 | 70.7 | 8.48 | 5.99 | 6.67 | 6.67 | 6.67 | Non-Toxic | Activity (HSC-2 [14]): Active; Activity (HSC-3 [15]): inactive; Activity (HSC-2 [16]): 86%; Activity (HSC-2 [17]): 9.7%; Activity (HSC-2 [18]): 1.5%; Activity (Mus musculus [19]): Toxic; Activity (Mus musculus [20]): Non-Toxic; Activity (Rattus norvegicus [21]): Non-Toxic; Stability [22]: Stable; Stability [23]: Stable; Drug metabolism (Serum): Metabolite_Notdetected
10 | N[C@@H](Cc1ccc(N(CCCl)CCCl)cc1)C(=O)O [MELPHALAN] | – | – | – | 0.89 | 12 | 46 | 46 | 73 | 37 | 92 | 75.6 | 5.61 | 1.46 | 1.46 | 1.46 | 1.46 | – | LD50 [24]: 21.7 mg/kg
11 | Cc1ccc(/C=C2\CCC/C(=C\c3ccc(O)cc3)C2=O)cc1 | 5.22 | 4.31 | 7.41 | – | – | – | – | – | – | – | – | – | – | – | – | – | – | –
12 | Cc1ccc(/C=C2\CCC/C(=C\c3ccc(OC(=O)c4cccnc4)cc3)C2=O)cc1 | 2.88 | 9.49 | 12.8 | 1.9 | 90.3 | 98 | 94.3 | 184 | > 200 | 163 | >95.8 | >2.02 | >1.86 | >1.93 | >1.93 | >1.93 | Non-Toxic | Activity (Rattus norvegicus [25]): Non-Toxic
13 | Cc1ccc(/C=C2\CCC/C(=C\c3ccc(OC(=O)c4ccccc4)cc3)C2=O)cc1 | 5.7 | 10.6 | 37.9 | – | – | – | – | – | – | – | – | – | – | – | – | – | Non-Toxic | –
14 | O=C1/C(=C/c2ccc(O)cc2)CCC/C1=C\c1ccc(Cl)cc1 | 4.9 | 2.69 | 6.44 | – | – | – | – | – | – | – | – | – | – | – | – | – | – | –
15 | O=C(O)c1cccnc1 [NIACIN] | > 500 | > 500 | > 500 | > 200 | > 200 | > 200 | > 200 | > 200 | > 200 | > 200 | 1 | 1 | 1 | 1 | 1 | 1 | – | –
